In ChEMBL document CHEMBL1828575, “Design, synthesis and antiproliferative activities of biarylolefins based on polyhydroxylated and carbohydrate scaffolds” (Eur J Med Chem, 2011):

Experiments:
Type in all cases: functional
HCT-15 = assay: Cytotoxicity against human HCT15 cells assessed as cellular growth at 10 uM after 48 hrs by SRB assay
Summary of the method: (§1)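 NCI60 single-dose screen of cells in RPMI 1640 with 5% FBS and 2 mM L-glutamine, preincubated 24 h at 37 °C, 5% CO₂. Cells were then exposed 48 h to compound added from DMSO stock. TCA-fixed, stained with 0.4% SRB in 1% acetic acid, dye solubilised in 10 mM Tris base and read at 515 nm. Growth is given as percent of untreated control.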

SK-MEL-5 = assay: Antitumor activity against human SK-MEL-5 cells after 48 hrs by SRB assay; settings: SK-MEL-5, 48 h
Summary of the method: (§2)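 NCI60 panel cells grown in RPMI 1640 with 5% FBS and 2 mM L-glutamine, plated at 5000–40,000 cells/well and preincubated 24 h at 37 °C, 5% CO₂. Compound was added from DMSO at five concentrations, 10-fold or 1/2 log dilutions, then incubated 48 h.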

SN12C = assay: Antitumor activity against human SN12C cells after 48 hrs by SRB assay; summary of the method: as §2
OVCAR-4 = assay: Cytotoxicity against human OVCAR4 cells assessed as cellular growth at 10 uM after 48 hrs by SRB assay
Summary of the method: (§3)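 NCI-60 panel lines grown in RPMI 1640 with 5% FBS and 2 mM L-glutamine. Plated at 5000–40,000 cells/well and preincubated 24 h at 37 °C, 5% CO₂, with time-zero plates fixed in TCA. Compounds, dissolved in DMSO and diluted in medium, were applied for 48 h. Cells were TCA-fixed (10% final for adherent, 16% for suspension) and stained with 0.4% SRB in 1% acetic acid. Dye was solubilised in 10 mM Tris base and read at 515 nm; growth was expressed as a percentage of untreated control.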

OVCAR-5 = assay: Antitumor activity against human OVCAR5 cells after 48 hrs by SRB assay; settings: OVCAR-5, 48 h
Summary of the method: (§4)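 NCI60 panel in RPMI 1640 with 5% FBS and 2 mM L-glutamine. Cells were plated at 5000–40,000/well by doubling time, held 24 h, then time-zero plates were TCA-fixed. Five concentrations (10-fold or half-log dilutions of DMSO stocks) were applied for 48 h at 37 °C, 5% CO2. Cells were fixed with cold TCA (10% final adherent, 16% suspension) and stained with 0.4% SRB. Bound dye was dissolved in 10 mM Tris and read at 515 nm. GI50, TGI and LC50 were calculated per line.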

[1] = Antitumor activity against human Hs 578T cells after 48 hrs by SRB assay; summary of the method: as §4
UACC-257 = assay: Antitumor activity against human UACC257 cells after 48 hrs by SRB assay; settings: UACC-257, 48 h; summary of the method: as §2
COLO 205 = assay: Cytotoxicity against human COLO205 cells assessed as cellular growth at 10 uM after 48 hrs by SRB assay; summary of the method: as §1
HCC 2998 = assay: Antitumor activity against human HCC2998 cells after 48 hrs by SRB assay; settings: HCC 2998, 48 h; summary of the method: as §4
MOLT-4 = assay: Cytotoxicity against human MOLT4 cells assessed as cellular growth at 10 uM after 48 hrs by SRB assay; summary of the method: as §3
SR = assay: Cytotoxicity against human SR cells assessed as cellular growth at 10 uM after 48 hrs by SRB assay; summary of the method: as §3
SF-268 = assay: Cytotoxicity against human SF268 cells assessed as cellular growth at 10 uM after 48 hrs by SRB assay; summary of the method: as §3
LOX IMVI = assay: Cytotoxicity against human LOXIMVI cells assessed as cellular growth at 10 uM after 48 hrs by SRB assay; summary of the method: as §1
Malme-3M = assay: Antitumor activity against human MALME-3M cells after 48 hrs by SRB assay; summary of the method: as §4
HL-60(TB) [2] = assay: Cytotoxicity against human HL-60(TB) cells assessed as cellular growth at 10 uM after 48 hrs by SRB assay
MDA-MB-468 = assay: Cytotoxicity against human MDA-MB-468 cells assessed as cellular growth at 10 uM after 48 hrs by SRB assay; summary of the method: as §3
OVCAR-3 = assay: Antitumor activity against human OVCAR3 cells after 48 hrs by SRB assay; settings: OVCAR-3, 48 h; summary of the method: as §4
SNB-19 = assay: Antitumor activity against human SNB19 cells after 48 hrs by SRB assay; settings: SNB-19, 48 h; summary of the method: as §2
HL-60(TB) [3] = assay: Antitumor activity against human HL-60(TB) cells after 48 hrs by SRB assay; settings: HL-60, 48 h
Summary of the method: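 NCI60 screen: cells grown in RPMI 1640 with 5% FBS and 2 mM L-glutamine, plated at 5000–40,000 cells/well by doubling time, preincubated 24 h at 37 °C with 5% CO2. Compounds were diluted from DMSO stocks and given for 48 h, at five concentrations for dose response. A time-zero plate was TCA-fixed. Cells were TCA-fixed, stained with 0.4% SRB and read at 515 nm, with growth expressed relative to untreated controls.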

HOP-62 = assay: Antitumor activity against human HOP62 cells after 48 hrs by SRB assay; settings: HOP-62, 48 h; summary of the method: as §4
DU-145 = assay: Antitumor activity against human DU145 cells after 48 hrs by SRB assay; settings: DU-145, 48 h; summary of the method: as §4
A549 = assay: Antitumor activity against human A549 cells after 48 hrs by SRB assay; settings: A549, 48 h; summary of the method: as §4
[4] = read-out: LC50 (the source's name)
[5] = read-out: pLC50 (the source's name) (converted)

COc1cc(/C(=C2\O[C@@H]([C@H]3COC(C)(C)O3)[C@H]3OC(C)(C)O[C@@H]23)c2ccc3ccccc3c2)cc(OC)c1OC
Activity (HCT-15): 59.71%
GI50 (SK-MEL-5): 4.07 µM
LC50 (SK-MEL-5): 51.4 µM
TGI (SK-MEL-5): 15.4 µM
GI50 (SN12C; read-out: GI50): 3.65 µM
CC50 (SN12C; [4]): > 100 µM
TGI (SN12C; read-out: TGI): > 100 µM
GI50 (SN12C; read-out: pGI50 (converted)): 3.16 µM
CC50 (SN12C; [5]): > 100 µM
TGI (SN12C; read-out: pTGI): > 100 µM
Activity (OVCAR-4): 25.7%
GI50 (OVCAR-5; read-out: GI50): 14 µM
CC50 (OVCAR-5; [4]): > 100 µM
TGI (OVCAR-5; read-out: TGI): > 100 µM
GI50 (OVCAR-5; read-out: pGI50 (converted)): 3.89 µM
CC50 (OVCAR-5; [5]): > 100 µM
TGI (OVCAR-5; read-out: pTGI (converted)): 7.94 µM
GI50 [1]: 4.44 µM
TGI [1]: 53.4 µM
CC50 [1, 4]: > 100 µM
GI50 (UACC-257; read-out: GI50): 4.28 µM
CC50 (UACC-257; [4]): > 100 µM
TGI (UACC-257; read-out: TGI): 23.8 µM
GI50 (UACC-257; read-out: pGI50 (converted)): 4.27 µM
CC50 (UACC-257; [5]): > 100 µM
TGI (UACC-257; read-out: pTGI (converted)): 24 µM
Activity (COLO 205): 66.91%
GI50 (HCC 2998; read-out: GI50): 6.47 µM
CC50 (HCC 2998; [4]): > 100 µM
TGI (HCC 2998; read-out: TGI): > 100 µM
GI50 (HCC 2998; read-out: pGI50 (converted)): 6.46 µM
CC50 (HCC 2998; [5]): > 100 µM
TGI (HCC 2998; read-out: pTGI (converted)): > 100 µM
Activity (MOLT-4): 62.4%
Activity (SR): 51.36%
Activity (SF-268): -16.94%
Activity (LOX IMVI): 46.36%
GI50 (Malme-3M): 2.07 µM
LC50 (concentration killing 50% of cells present at time zero) (Malme-3M): > 100 µM
TGI (Malme-3M): 5.59 µM
Activity (HL-60(TB) [2]): 59.17%
Activity (MDA-MB-468): 51.21%
GI50 (OVCAR-3): 2.39 µM
TGI (OVCAR-3): 5.67 µM
CC50 (OVCAR-3; [4]): 21.7 µM
GI50 (SNB-19): 2.49 µM
TGI (SNB-19): 6.08 µM
CC50 (SNB-19; [4]): > 100 µM
GI50 (HL-60(TB) [3]; read-out: GI50): 74.9 µM
CC50 (HL-60(TB) [3]; [4]): > 100 µM
TGI (HL-60(TB) [3]; read-out: TGI): > 100 µM
GI50 (HL-60(TB) [3]; read-out: pGI50 (converted)): 74.1 µM
CC50 (HL-60(TB) [3]; [5]): > 100 µM
TGI (HL-60(TB) [3]; read-out: pTGI (converted)): > 100 µM
GI50 (HOP-62): 9.78 µM
TGI (HOP-62): 31.4 µM
CC50 (HOP-62; [4]): 99.8 µM
GI50 (DU-145; read-out: GI50): 4.33 µM
CC50 (DU-145; [4]): > 100 µM
TGI (DU-145; read-out: TGI): > 100 µM
GI50 (DU-145; read-out: pGI50 (converted)): 4.37 µM
CC50 (DU-145; [5]): > 100 µM
TGI (DU-145; read-out: pTGI (converted)): > 100 µM
GI50 (A549; read-out: GI50): 3.09 µM
CC50 (A549; [4]): > 100 µM
TGI (A549; read-out: TGI): 9.55 µM
GI50 (A549; read-out: pGI50 (converted)): 3.09 µM
CC50 (A549; [5]): > 100 µM
TGI (A549; read-out: pTGI (converted)): 9.55 µM
